Compound activity as filed in PubChem BioAssay.
An excerpt weighted towards active compounds, which were near 3.1% of everything screened.
HSF-1 act: HSF-1 activators, primary screen, NIH3T3-HGL cells, MG132 stress, luminescence, single point; NIH3T3-HGL HSF-1 luciferase reporter, 8 h; 100% = twice DMSO control signal; activation, % at 9 µM; 1.7% of 300,000 active;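 active = mean replicate activation of at least 50% with a set share of replicates each reaching 50%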
TbHK1 inh: Trypanosoma brucei hexokinase 1 inhibitors, primary screen, biochemical, G6PDH-coupled NADH absorbance, MLSCN library. 0.11% of 220,000 active. recombinant TbHK1, G6PDH-coupled NADH A340. inhibition, % at 10 µM;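 active = inhibition of 50% or more in the single-dose primary screen; inactive = inhibition below 50%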
Hsp70 activator: Hsp70 transcriptional activators, primary screen, cell-based, HeLa, Hsp70 promoter luciferase, luminescence, 10 µM | 0.04% of 200,000 active | activation, % at 10 µM | HeLa Hsp70 promoter luciferase reporter; scaled: vehicle 0, proteasome-inhibitor control 100%;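 active = activation above the mean across all tested compounds plus 3 SD, cutoff set per campaign, cut at about 5.5% in these data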
HSP90 refold inh: HSP90 inhibitors, primary screen, cell lysate, luminescence. Heat shock protein HSP 90 (rabbit reticulocyte lysate; luciferase refolding). Rabbit reticulocyte lysate, luciferase refolding luminescence, 3 h. inhibition, % at 5.6 µM. 0.91% of 290,000 active. AID 1789, 2009;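 active = inhibition above the screen-wide mean plus 3 SD, computed separately per campaign, cut at about 16% in these data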;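 also: inhibitors lower the luminescence because luciferase stays unfolded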
HKDC1 inh: HKDC1 hexokinase inhibitors, primary screen, biochemical, fluorescence, uHTS | inhibition, % at 20 µM | recombinant HKDC1, G6PDH/diaphorase resazurin coupled fluorescence | Q2TB90 | 0.16% of 340,000 active;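 active = inhibition above about 35% when tested at 20 µM, limit read from the data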
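Material: recombinant HKDC1 hexokinase; Amount: HKDC1 at 5 µg/mL; Medium: Tris pH 8.0 buffer with MgCl2, Tween-20, BSA, BME; Schedule: 90 min reaction incubation at room temperature, dark; Technique: coupled resazurin fluorescence, excitation 525 nm, emission 613 nm.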
HSF1 inh: HSF1 inhibitors in luciferase reporter cells, primary screen, cell-based, NIH3T3, luminescence | activity change, negative = inhibition, % at 7.5 µM (by protocol) | NIH3T3-HGL HSE-luciferase, MG132-induced, luminescence 8 h; hits give low values | 0.77% of 300,000 active;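 active = more than half of replicate wells show activity change below -50%, luminescence cut by over half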;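 also: luciferase reports HSF-1 transcriptional activity via heat shock element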
HSP90 inh confirm: HSP90 inhibitors, confirmation, cell lysate, luminescence; shares compounds with HSP90 refold inh; rabbit reticulocyte lysate, luciferase refolding luminescence, 3 h; inhibition, % at 5.9 µM; 64% of 2,300 active; AID 1846, 2009; in the data active = inhibition above about 18%
luciferase ctr: firefly luciferase inhibitors, HSP90 counter-screen, confirmation, artefact control for HSP90 inhibitor project, biochemical, luminescence, triplicate; shares compounds with HSP90 refold inh; purified native firefly luciferase; inhibition, % at 5.9 µM; 48% of 2,300 active; AID 1847, 2009;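 active = inhibition above the mean inhibition of all tested sample wells plus 3 SD, cut at about 10% in these data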
Target sequence (P08659 whole entry, looked up): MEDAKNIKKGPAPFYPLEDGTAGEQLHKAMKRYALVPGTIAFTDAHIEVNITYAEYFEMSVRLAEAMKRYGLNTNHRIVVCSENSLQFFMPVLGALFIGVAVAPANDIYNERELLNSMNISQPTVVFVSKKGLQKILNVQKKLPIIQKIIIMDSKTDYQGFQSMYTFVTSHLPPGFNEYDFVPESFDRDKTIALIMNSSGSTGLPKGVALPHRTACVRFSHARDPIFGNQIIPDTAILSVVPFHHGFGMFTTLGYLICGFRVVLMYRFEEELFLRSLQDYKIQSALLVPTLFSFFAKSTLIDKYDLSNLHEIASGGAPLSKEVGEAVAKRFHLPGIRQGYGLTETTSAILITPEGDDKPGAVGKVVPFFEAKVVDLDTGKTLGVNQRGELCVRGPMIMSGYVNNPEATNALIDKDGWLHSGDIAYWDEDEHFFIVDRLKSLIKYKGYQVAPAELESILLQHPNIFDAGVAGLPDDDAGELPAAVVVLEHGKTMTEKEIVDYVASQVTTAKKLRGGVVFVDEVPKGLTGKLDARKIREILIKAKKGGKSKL
A number is an active result; i = inactive; nt = no result shown.

SMILES	HSF-1 act	TbHK1 inh	Hsp70 activator	HSP90 refold inh	HKDC1 inh	HSF1 inh	HSP90 inh confirm	luciferase ctr
O=C(O)C1C2C=CC(C2)C1C(=O)Nc1cccc(C(=O)N2CCCCC2)c1 (configuration not stated)	i	i	i	29.6	i	i	i	i
Cc1ccc(Nc2ccc(C(=O)O)cc2N)cc1	i	i	i	19.9	i	i	i	i
O=C(NCCc1ccccc1)c1ccccc1NC(=O)C1CCCCC1C(=O)O (configuration not stated)	i	i	i	47.4	nt	i	i	i
CCOC(=O)CSc1nc2ccccc2c(=O)n1NC(=O)c1ccccc1	i	i	i	20.1	i	i	i	i
Cc1nn(C(C)(C)C)c(C)c1/C=N/OC(=O)Nc1ccc(Cl)c(Cl)c1	i	i	nt	78	i	-95	86	85
O=C(CSc1nc2ccccc2s1)N/N=C/c1ccccc1C(=O)O	i	i	nt	17.5	i	-63.0	i	i
O=C(CN1C(=O)c2cccnc2Oc2ccc(Cl)cc21)Nc1ccccc1F	i	nt	nt	36.2	i	i	i	i
C[C@@H]1COC(=O)[C@H](Cc2ccc(F)cc2)CC/C=C\C[C@@H](CC(=O)NCCO)C(=O)N1	nt	nt	nt	nt	i	nt	nt	nt
CCc1ccc(Nc2n[n+](-c3ccccc3)c(-c3ccc(N(CC)CC)cc3)s2)cc1	i	nt	nt	20	i	i	46	i
CCOc1cccc(C(=O)Nc2ccc3c(c2)OCCO3)c1	i	nt	nt	19	i	i	45	27
CCC(C)NS(=O)(=O)c1ccc(NC(=O)c2cccs2)cc1 (configuration not stated)	i	i	i	i	i	i	nt	nt
COc1ccc(C(=O)Nc2ccccc2C(=O)N/N=C/c2ccco2)cc1	i	i	i	i	i	i	nt	nt
CCOc1ccc(N(CC(=O)N2CCCCCC2)S(=O)(=O)c2ccc(F)cc2)cc1	i	nt	nt	35.0	i	i	i	i
CN(C)c1ccc(N=Nc2ccc3ncccc3c2)cc1	nt	nt	nt	nt	i	nt	nt	nt
c1c2c(cc3sc(N4CCCCC4)nc13)OCO2	i	i	i	24.6	i	i	59.0	52.5
Cc1ccc(-c2cn3cccc(C)c3n2)cc1	78	i	i	18	i	i	29	28
COc1ccc(C(=O)N2CCOCC2)cc1S(=O)(=O)N1CCCc2ccccc21	i	i	i	20	i	i	i	i
CCc1ccc(C(=O)Nc2nc(C)cs2)s1	i	nt	nt	43	i	i	56	52
CCOC(=O)c1c2c3c(cccc3n(C)c1=O)C(=O)c1ccccc1-2	i	nt	nt	44	i	i	i	i
COc1ccc2[nH]c(O)c(N=NC(=O)Cc3cccs3)c2c1	i	i	nt	23	i	i	i	i
O=C(CN1C(=O)CCC1=O)Nc1cccc2c1C(=O)NC2=O	i	i	i	21.4	i	i	i	i
O=c1oc(C2(O)CCCCC2)cc2ccc(-c3ccc4[nH]ccc4c3)cc12	nt	nt	nt	nt	i	nt	nt	nt
COc1ccc(NC(=O)O/N=C/c2c(C)nn(C(C)(C)C)c2C)cc1	i	i	nt	33	i	-71	51	53
COc1cccc(NC(=O)CCC2CCN(C(=O)c3cncs3)CC2)c1	i	nt	nt	i	i	i	nt	nt
CCOC(=O)C(N)CSC1CC(=O)N(CCc2ccccc2)C1=O (configuration not stated)	i	nt	nt	i	i	i	nt	nt
SMILES	HSF-1 act	TbHK1 inh	Hsp70 activator	HSP90 refold inh	HKDC1 inh	HSF1 inh	HSP90 inh confirm	luciferase ctr
CCOc1ccc(C(=O)Nc2ccc3[nH]ncc3c2)cc1	i	nt	nt	18	i	i	40	11
CCc1ccc(O)c(N=Cc2ccccc2O)c1	i	i	i	i	i	i	nt	nt
O=C(Nc1nncs1)c1cc2c(s1)CCC2	i	i	i	i	i	i	nt	nt
Cc1[nH]n(-c2ccccc2)c(=O)c1N=Nc1cccc(C(=O)O)c1	i	nt	nt	23.1	i	i	66.2	78.5
COc1ccc(C(C)NC(=O)c2ccncc2)cc1 (configuration not stated)	i	nt	nt	i	i	i	nt	nt
CC(C)(C)OC(=O)N1CCN(C(=O)Nc2ccc3c(c2)OCCO3)CC1	i	i	i	i	i	i	nt	nt
O=S(=O)(c1ccc(NC(=S)NN=Cc2ccccc2O)cc1)N1CCCCC1	nt	nt	nt	nt	i	nt	nt	nt
CCOc1cccc(C(=O)Nc2ccc3ccccc3c2)c1	i	nt	nt	19	i	i	47	37
CCCN1C=CC(=C2C(=O)c3ccccc3C2=O)C=C1	i	i	i	91.7	i	-83.3	96.0	91.2
Cn1c(N)c(S(=O)(=O)N2CCN(c3ccccc3F)CC2)c(=O)n(C)c1=O	i	nt	nt	i	i	i	nt	nt
COc1cc(NC2c3ccccc3C(=O)N2Cc2ccccc2)cc(OC)c1OC (configuration not stated)	i	i	nt	i	i	i	nt	nt
C[C@@H]1CN([C@@H](C)CO)C(=O)c2cccc(NS(C)(=O)=O)c2O[C@H]1CN(C)CC1CCCCC1	nt	nt	nt	nt	i	nt	nt	nt
NS(=O)(=O)c1ccc(CCNC(=O)CSCC(=O)Nc2ccc(Cl)cc2)cc1	nt	nt	nt	nt	i	nt	nt	nt
C/C(=N\OCc1cccc(C(=O)O)c1)c1ccc(Cl)cc1	i	i	nt	71.2	i	i	85.7	87.4
CCC(C)Sc1ccc([C@@H]2[C@@H]3C(=O)N(CC)C(=O)[C@@H]3[C@]3(C(=O)OC)CCCCN23)cc1 (some centres not stated)	nt	nt	nt	nt	i	nt	nt	nt
Cc1ccccc1NC(=S)NNC(=O)c1csc2c1CCC(C)C2 (configuration not stated)	i	i	i	67	i	-69	61	52
O=C(Nc1ccc2c(c1)OCO2)c1ccc(Cl)cc1Cl	53	nt	nt	24	i	i	37	22
O=C1CC(c2cccc(O)c2)Oc2ccccc21 (configuration not stated)	nt	nt	nt	nt	i	nt	nt	nt
